A word on the viability: it is a read-out of living cells in per cent, often relative to untreated cells. For orientation: inhibition means the relative decrease from the control value, in per cent.

Twelve compounds from PubChem BioAssay can be followed below.

Assay [1] can be described thus: reduced viability of SK-BR-3 breast cancer cells – cell-based, 24 h, human, pilot screen (AID 572).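 Also: compound exposure lasted between 18 and 24 h rather than exactly 24 h; 100% = carrier-treated control wells.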 As to conditions: SK-BR-3 viability, CellTiter-Glo luminescence, at 10 µM, stronger effect = lower value.
Assay [2] in a line: HUVEC growth inhibition – cell-based, human, primary screen (AID 575;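 active = viability at or below 30% in both replicate assays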;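 also: 100% = median of untreated cell wells with 0.1% DMSO on each plate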). To be noted: HUVEC proliferation, CellTiter-Glo luminescence, 72 h; at 10 µM; stronger effect = lower value. An outline of the steps:
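Timing: 72 h treatment at 37 °C; material: HUVEC primary cells; technique: CellTiter-Glo luminescence measuring cellular ATP; controls: vehicle and MePR control wells; measure: percent of median DMSO-control luminescence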
Background: ATP-based viability assays read luminescence as a measure of living cells.

The nature of assay [3]: H69AR cell proliferation blockers – human, duplicate replicates, primary screen (AID 580;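 active = viability at or under a set limit in both replicates, limit being median viability minus 3 SD, cut at about 48% in these data, passing the limit was not always enough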;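 also: 100% = mean luminescence of untreated wells and 0% = no signal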). To be noted: H69AR lung tumor cells viability, ATP luminescence, 72 h; at 10 µM; stronger effect = lower value.
A short description of assay [4]: MRP1 drug-resistance reversers in H69AR cells – cell-based, doxorubicin co-treatment, pilot screen (AID 601;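 active = viability loss from added drug above about 55%, and viability with drug at most 40%, in both replicates, limit read from the data, passing the limit was not always enough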). To be noted: CellTiter-Glo, 72 h, at 10 µM; for differential viability (reversal): stronger effect = higher value.
A short description of assay [5]: yeast transport mutant growth inhibition pilot in 384-well plates, post-Golgi transport modulator project (AID 636; in the data active = inhibition above about 31%). To be noted: absorbance 615 nm, about 18 h, stronger effect = higher value.
A short description of assay [6]: growth suppression of yeast trafficking mutant, preliminary HTS, modulators of trafficking downstream of Golgi apparatus project, 1536-format plate, OD 615 nm (AID 637; in the data active = inhibition above about 30%). As to conditions: yeast transport mutant growth, absorbance 615 nm, 18 h; stronger effect = higher value.
Where [7] appears, read: H69AR cells + 2 uM doxorubicin, measured here: viability with 2 uM doxorubicin, stronger effect = lower value.
Setting [8] is: H69AR cells, compound alone cytotoxicity.

Structures are written as SMILES. Active and inactive are the calls of the source.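 The calls were made as follows, unless noted: active = viability at or below 10% of carrier control in both of two separate runs; inconclusive = viability at or below 10% in only one of the two runs; inactive = the rest.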

With `CCOC(=O)N1CCN(C(=O)CN(Cc2ccccc2)S(=O)(=O)c2ccc(OC)c(C)c2)CC1`, the viability in assay [1] was 106% (inactive); in assay [2], 102% (inactive); in assay [3], 94.7% (inactive); in assay [4] (setting [7]) it was 102%; in assay [4] (setting [8]), 94.7%. Further, the differential viability (reversal) in assay [4] (H69AR cells + 2 uM doxorubicin) is -7.75% (inactive). In addition, the inhibition is -0.13% (inactive) in assay [5] and -3.45% (inactive) in assay [6].

Consider `CCOC(=O)c1cc(C(C)(C)C)oc1CN`, for which the viability in assay [1] was 118% (inactive); in assay [2], 96.1% (inactive); in assay [3] it was 90.8% (inactive); in assay [4] (setting [7]), 92.5%; in assay [4] (setting [8]), 90.8%. Moreover, the differential viability (reversal) in assay [4] (H69AR cells + 2 uM doxorubicin) is -1.73% (inactive). In addition, the inhibition is -7.12% (inactive) in assay [5] and 9.35% (inactive) in assay [6].

As to `Cn1c(C(=O)NCc2cccnc2)cc2sccc21`, the viability in assay [1] was 115% (inactive); in assay [2] it was 102% (inactive); in assay [3], 93% (inactive); in assay [4] (setting [7]), 95.8%; in assay [4] (setting [8]), 93%. In addition, the differential viability (reversal) in assay [4] (H69AR cells + 2 uM doxorubicin) was -2.84% (inactive). For the same compound, the inhibition is 5.21% (inactive) in assay [5] and 11.1% (inactive) in assay [6].

As to `CCOC(=O)c1ccc(COC(=O)c2cc3ccccc3oc2=O)o1`, the viability in assay [1] was 114% (inactive); in assay [2], 114% (inactive); in assay [3], 114% (inactive); in assay [4] (setting [7]), 93.1%; in assay [4] (setting [8]) it was 114%. Further, the differential viability (reversal) in assay [4] (H69AR cells + 2 uM doxorubicin) was 20.8% (inactive). Further, the inhibition in assay [5] was -5.89% (inactive); in assay [6], 0.65% (inactive).

Regarding `Cc1occc1-c1nnc(SCC(=O)N2CCOCC2)n1Cc1ccco1`, the viability in assay [1] was 106% (inactive); in assay [2], 114% (inactive); in assay [3], 101% (inactive); in assay [4] (setting [7]), 103%; in assay [4] (setting [8]), 101%. Also, the differential viability (reversal) in assay [4] (H69AR cells + 2 uM doxorubicin) was -2.24% (inactive). In addition, the inhibition in assay [5] is -2.93% (inactive); in assay [6], 5.09% (inactive).

For the compound `c1ccc(-c2cc(N3CCCCC3)ncn2)cc1`, the viability in assay [1] is 105% (inactive); in assay [2] it was 101% (inactive); in assay [3], 99.7% (inactive); in assay [4] (setting [7]), 90.6%; in assay [4] (setting [8]), 99.7%. Besides, the differential viability (reversal) in assay [4] (H69AR cells + 2 uM doxorubicin) is 9.16% (inactive). Also, the figures for the inhibition in assay [5] and in assay [6] were -7.26% (inactive) and -0.32% (inactive), respectively.

Take `Cc1ccc(-c2nnc3c4ccccc4c(C)nn23)cc1S(=O)(=O)N1CCN(C)CC1`: the viability is 85% (inactive) in assay [1]; 78.6% (inactive) in assay [2]; 74% (inactive) in assay [3]; 90.7% in assay [4] (setting [7]); 74% in assay [4] (setting [8]). In addition, the differential viability (reversal) in assay [4] (H69AR cells + 2 uM doxorubicin) is -16.7% (inactive). Also, the inhibition in assay [5] is -5.2% (inactive); in assay [6], 1.15% (inactive).

For `Cc1cccc(NC(=O)C2CCCN2C(=O)OCC(C)C)c1C` (stereo unspecified), the viability in assay [1] was 96% (inactive); in assay [2], 108% (inactive); in assay [3] it was 92% (inactive); in assay [4] (setting [7]), 83.5%; in assay [4] (setting [8]), 92%. Moreover, the differential viability (reversal) in assay [4] (H69AR cells + 2 uM doxorubicin) was 8.52% (inactive). Moreover, the inhibition in assay [5] is -4.86% (inactive); in assay [6], -3.82% (inactive).

For `COc1ccc(C(NC(C)=O)c2ccc3cccnc3c2O)c(OC)c1` (stereo unspecified), the viability was 65% (inactive) in assay [1]; 3.65% (active) in assay [2]; 23% (active) in assay [3]; 45.1% in assay [4] (setting [7]); 23% in assay [4] (setting [8]). Moreover, the differential viability (reversal) in assay [4] (H69AR cells + 2 uM doxorubicin) was -22.1% (inactive). Moreover, the inhibition in assay [5] was -6.4% (inactive); in assay [6], 1.09% (inactive).

Turning to `Nc1nc(N)c2nc(-c3ccccc3)c(N)nc2n1`, the viability in assay [1] was 128% (inactive); in assay [2] it was 90.5% (inactive); in assay [3], 73.3% (inactive); in assay [4] (setting [7]), 78%; in assay [4] (setting [8]), 73.3%. In assay [4] (H69AR cells + 2 uM doxorubicin), the differential viability (reversal) is -4.71% (inactive). For the same compound, the figures for the inhibition in assay [5] and in assay [6] were -2.08% (inactive) and 1.5% (inactive), respectively.

`NS(=O)(=O)c1ccc(CCNC(=O)c2cccnc2)cc1`: the viability in assay [1] was 126% (inactive); in assay [2], 92.3% (inactive); in assay [3], 97.2% (inactive); in assay [4] (setting [7]), 93.4%; in assay [4] (setting [8]) it was 97.2%. Moreover, the differential viability (reversal) in assay [4] (H69AR cells + 2 uM doxorubicin) was 3.81% (inactive). In addition, the inhibition in assay [5] is -4.46% (inactive); in assay [6], -0.91% (inactive).

Turning to `Nc1nc(-c2ccc(Br)s2)c(Br)s1`, the viability in assay [1] is 100% (inactive); in assay [2] it was 61.3% (inactive); in assay [3], 94.3% (inactive); in assay [4] (setting [7]), 84.5%; in assay [4] (setting [8]), 94.3%. Also, the differential viability (reversal) in assay [4] (H69AR cells + 2 uM doxorubicin) is 9.83% (inactive). For the same compound, the inhibition is 2.6% (inactive) in assay [5] and -0.16% (inactive) in assay [6].
